Rows were chosen to be rich in hits. Some 2% of all compounds tested hit in one or more screens of this group.
CHRM5 agonist: human M5 muscarinic receptor agonists, primary screen, CHO-K1 cells, Fluo-8 calcium fluorescence; hit rate 0.19% among 360,000; CHO-K1 hM5 cells; 0% DMSO wells, 100% maximal acetylcholine response; activation, % at 3 µM;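 active = activation above the run's mean over test compounds plus 3 SD, cut at about 23% in these data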;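 also: signal is peak over basal fluorescence ratio across the kinetic read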
M1 PAM: human M1 muscarinic receptor positive allosteric modulators, primary screen, CHO-K1 cells, Fluo-8 calcium fluorescence, 1536-well | Muscarinic acetylcholine receptor M1 (Homo sapiens), P11229 | CHO-K1 hM1, ACh EC20; 0% = ACh EC20, 100% = maximal ACh | activation, % at 3 µM | hit rate 0.088% among 360,000; in the data active = activation above about 19%, passing the limit was not always enough
CHRM5 antagonist: human M5 muscarinic receptor antagonists, primary screen, CHO cells, Fluo-8 calcium fluorescence | hit rate 0.59% among 360,000 | inhibition, % at 3 µM | CHO-hM5 cells, ACh EC80 | Muscarinic acetylcholine receptor M5 (Homo sapiens), P08912;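 active = inhibition above a per-plate cutoff, the mean of that plate's test compounds plus 3 SD, cut at about 27% in these data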
M5 PAM: human M5 muscarinic receptor positive allosteric modulators, primary screen, CHO-K1 cells, Fluo-8 calcium fluorescence; CHO-K1 hM5, ACh EC20 PAM; 0% = ACh EC20, 100% = ACh EC100; AID 624038, 2012; Muscarinic acetylcholine receptor M5 (Homo sapiens), P08912; activation, % at 3 µM; hit rate 0.3% among 360,000;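 active = activation above the run cutoff, the mean activation of all test compounds plus 3 SD, cut at about 18% in these data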
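Replicates: One well per compound, no replicates | System: Human M5 receptor in CHO-K1 cells | Benchmarks: Low control EC20 acetylcholine (0%), high control EC100 acetylcholine (100%) | Probe or stimulus: Acetylcholine, EC20 level | Times: Fluo-8 loading 80 min at 37 °C plus 30 min room temperature | Signal: Intracellular calcium via Fluo-8 fluorescence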
M1 ag: human M1 muscarinic receptor agonists, primary screen, Fluo-8 calcium fluorescence, CHO-K1 cells, HTS; hit rate 0.33% among 360,000; CHO-K1 hM1, agonist mode; 0% DMSO, 100% acetylcholine EC100; activation, % at 3 µM; Muscarinic acetylcholine receptor M1 (Homo sapiens), P11229;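 active = activation above the run's mean compound activation plus 3 SD, cut at about 16% in these data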;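 also: peak over basal fluorescence ratio within a 140 s kinetic read after compound addition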
CHRM1 antagonist: human M1 muscarinic receptor antagonists, primary screen, CHO-K1 cells, Fluo-8 calcium fluorescence, 1536-well | Muscarinic acetylcholine receptor M1 (Homo sapiens), P11229 | CHO-K1 hM1, ACh EC80 antagonist | inhibition, % at 3 µM | hit rate 1.3% among 360,000;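 active = percent inhibition above its own plate's cutoff, namely the mean of that plate's compound wells plus 3 SD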;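 also: peak over basal fluorescence ratio during 140 s after agonist addition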
Numbers stand for hits; – = inactive; · = not tested or not shown.

SMILES	CHRM5 agonist	M1 PAM	CHRM5 antagonist	M5 PAM	M1 ag	CHRM1 antagonist
Cn1ccc2c(N3c4ccccc4CCc4ccccc43)cc3c(c21)C1CCC3C1 (centres undefined)	–	–	–	–	–	37.3
O=C(NCCCN1CCOCC1)C(=O)NCC1OCCN1S(=O)(=O)c1ccc(F)cc1 (centres undefined)	–	–	–	–	–	–
CN1CCCN(C(c2ccccc2)c2ccc(Cl)cc2)CC1 (centres undefined)	–	–	99.2	–	–	99.7
Nc1ccc(/C=C/C(=O)c2cccs2)cc1	33	–	–	–	–	–
CC12CCC(=O)C=C1CCC1C2C(O)CC2(C)C1CCC2(O)C(=O)COC(=O)CCC1CCCC1 (centres undefined)	–	–	–	–	–	41.4
Cc1ccc2nc(C(C)(C)C)c(Cc3cccc(Cl)c3)n2c1	–	–	–	–	–	70
CCn1cc(CN2CCCC(C(=O)Nc3cccc(-n4cccn4)c3)C2)cn1 (centres undefined)	–	–	–	–	–	–
CCCCNc1nc2c(c(=O)[nH]c(=O)n2C)n1CCCc1ccccc1	–	–	–	–	–	–
O=C(c1ccccc1)c1ccc(OCCOCCN2CCN(Cc3ccccc3)CC2)cc1	–	–	–	–	–	87
CCC1(c2ccc(F)cc2)NC(=O)N(CC(=O)Nc2ccc(N3CCCCC3)cc2)C1=O (centres undefined)	27	–	–	–	17	–
COC(=O)c1cc2ccsc2n1Cc1cc(=O)n2ccccc2n1	–	–	–	–	–	77
CCOC(=O)c1[nH]c2ccc(Br)cc2c1NC(=O)CCN1CCC(C)CC1	–	–	–	–	–	31.9
CCCCn1c(N)c(N(C(=O)CSc2nncn2-c2ccccc2C)C2CCCC2)c(=O)[nH]c1=O	–	–	–	–	–	–
O=C1NC[C@@H](CCCCN2C[C@H](Cc3ccccc3)N(CCc3ccccc3)C(=O)C2=O)N(CCc2ccccc2)C1=O	–	·	–	–	·	·
C(#Cc1ccccc1)C[N+]1(CC#Cc2ccccc2)CCCC1	–	–	–	–	–	39
O=C(C1CCN(c2ncnc3c2nc2n3CCCCC2)CC1)N1CCCCC1	–	–	–	–	–	–
COc1ccccc1-c1cn(CC[C@@H]2CC[C@H](NC(=O)C3CCC3)[C@@H](CO)O2)nn1	–	·	–	–	·	·
CCCCC1(COC(=O)CCC(=O)O)C(=O)N(c2ccccc2)N(c2ccccc2)C1=O	–	–	–	–	–	–
COC(=O)c1ccc(CN2CCC(Oc3ccc(C(=O)N4CCCCC4)cc3)CC2)cc1	–	–	–	–	–	97
Cc1noc(C)c1NC(=O)N(C)C[C@H]1OCCCC[C@@H](C)Oc2ccc(NC(=O)c3ccccc3)cc2C(=O)N([C@H](C)CO)C[C@@H]1C	–	–	–	–	17	–
CCN(C(=O)CSc1nnnn1C)C1CCS(=O)(=O)C1 (centres undefined)	–	–	–	–	–	–
CC(C)(C)NC(=O)C1(C)CCC(=O)N1C1CCN(Cc2ccccc2)CC1 (centres undefined)	–	–	–	–	–	–
O=C(NC(=O)N1CCN(C(c2ccccc2)c2ccccc2)CC1)c1ccccc1	–	–	–	–	–	66
COc1ccc(C[C@H]2CN3C(=NC[C@@H]3Cc3ccc(O)cc3)N2C[C@H](C)NC(=O)CCC2CCCCC2)cc1	–	–	–	–	–	–
CCC(=O)OCCNc1cc(SCCC(=O)OC)c2nonc2c1[N+](=O)[O-]	–	–	–	–	–	–
Cc1cc(C)cc(-c2nnc(SCC(=O)NCC3CCCO3)o2)c1 (centres undefined)	–	28	–	–	–	–
Cc1ccc(NC(=O)CCS(=O)(=O)c2ccc3nc(C)sc3c2)c(C)c1	–	–	–	–	–	–
CCCCN(C(=O)c1ccc(N2C(=O)c3ccccc3C2=O)cc1)c1c(N)n(CC(C)C)c(=O)[nH]c1=O	–	–	–	–	–	–
CC1(C)CC[C@]2(C(=O)O)CC[C@]3(CO)C(=CCC4[C@@]5(C)C[C@H](O)[C@H](O)[C@@](C)(C(=O)O)C5CC[C@]43C)[C@@H]2C1 (some centres undefined)	–	27	–	–	–	–

Source: PubChem BioAssay
